RGS4 pot – RGS4 potentiation or activation | HEK293 M3R/inducible RGS4, carbachol calcium flux Fluo4; stronger effect = lower value | B-score at 10 µM | 310,000 tested, 0.92% active;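 active = B-score of the integrated calcium signal more than 4 SD below the library mean, with starting fluorescence not abnormally high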;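 note: negative B-score means reduced calcium response which marks RGS4 activation or potentiation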
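Material: Inducible-RGS4 HEK293 cells carrying M3 receptor; also added: carbachol at ECmax as muscarinic agonist stimulus; incubation: compound preincubation 20 min at room temperature before agonist; signal: Fluo4-AM (2 µM) calcium-flux fluorescence, kinetic read; measure: integrated calcium ratio converted to B score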
PHOSPHO1 block – PHOSPHO1 (human) inhibition. Q8TCT1. recombinant PHOSPHO1, absorbance phosphatase assay. inhibition, % at 13.3 µM. 290,000 tested, 1.1% active. AID 1565; in the data active = inhibition above about 60%
MrgX1 allo act – human MrgX1 positive allosteric modulation, primary screen; Q96LB2; MrgX1-HEK293, Fluo-4 calcium flux, FDSS; stronger effect = higher value; B-score at 10 µM; 310,000 tested, 0.63% active; AID 588675;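 active = plate-corrected calcium response at least 3 library SD above typical, normal starting fluorescence, not activating the receptor alone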;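 note: compound read alongside a low EC10 to EC30 dose of BAM8-22 agonist; peak minus trough fluorescence over baseline measured at the second addition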
Target sequence (Q96LB2 whole entry, looked up): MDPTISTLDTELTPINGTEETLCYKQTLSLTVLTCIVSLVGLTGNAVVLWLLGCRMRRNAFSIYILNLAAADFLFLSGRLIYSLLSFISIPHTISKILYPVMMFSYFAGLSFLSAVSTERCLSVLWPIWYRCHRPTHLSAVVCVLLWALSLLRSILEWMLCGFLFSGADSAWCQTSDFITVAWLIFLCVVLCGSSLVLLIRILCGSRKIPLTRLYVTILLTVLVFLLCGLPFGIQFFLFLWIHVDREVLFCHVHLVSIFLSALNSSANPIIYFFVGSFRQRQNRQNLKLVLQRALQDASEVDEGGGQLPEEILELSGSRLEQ
MrgX1 antag – blocks BAM8-22 activation of human MrgX1 receptor. Q96LB2. B-score at 10 µM. 310,000 tested, 1.3% active. MRGX1-HEK293 calcium flux, Fluo-4, BAM8-22 antagonism; stronger effect = lower value;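 active = calcium-response B-score plate-corrected more than 3 library SD below zero, starting fluorescence within 5 deviations, no agonist response on first addition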;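 note: peak minus trough fluorescence over baseline after final BAM8-22 challenge near maximal dose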
RGS4 block – inhibitors of human RGS4; B-score at 10 µM; P49798; HEK293 M3R/RGS4 inducible, Fluo-4 calcium flux; stronger effect = higher value; triggered by carbachol at its EC20; 310,000 tested, 0.45% active;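 active = B-score, a plate-corrected calcium signal, over three deviations above library mean, with baseline fluorescence within five deviations of library mean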;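 note: RGS4 expression induced by doxycycline in cells with stable M3 receptor; B-score is computed from the integrated fluorescence ratio over baseline after carbachol; higher B-score means a larger calcium signal and so more RGS4 inhibition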
Target sequence (P49798 whole entry, looked up): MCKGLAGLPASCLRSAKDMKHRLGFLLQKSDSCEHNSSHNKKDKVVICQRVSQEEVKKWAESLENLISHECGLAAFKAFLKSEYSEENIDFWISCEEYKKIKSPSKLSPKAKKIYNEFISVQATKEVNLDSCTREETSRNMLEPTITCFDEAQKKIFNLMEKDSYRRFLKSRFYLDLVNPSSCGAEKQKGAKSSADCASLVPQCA
MrgX1 ag – human MrgX1 receptor agonism, primary screen; MrgX1-HEK293 cells, Fluo-4 calcium fluorescence, agonist mode; stronger effect = higher value; AID 588627; 310,000 tested, 0.44% active; Q96LB2; B-score at 10 µM;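 active = calcium response B-score plate-corrected fluorescence ratio at least 3 library SD, with starting fluorescence B-score inside 5 SD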
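Assay system: MrgX1-expressing HEK293 cells / Amount: fifteen thousand cells per well / Doses: test compound in the initial addition of three / Timing: cells plated overnight, dye loaded 0.5 h 37 °C, 0.5 h room temperature / Technique: kinetic calcium dye fluorescence, Fluo-4 NW / Control set: positive and negative controls per plate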
Numbers stand for hits; n = inactive; x = not tested or not shown. Most compounds without a hit are left out; they make up all but 4.5% or so of the library.

SMILES	RGS4 pot	PHOSPHO1 block	MrgX1 allo act	MrgX1 antag	RGS4 block	MrgX1 ag
CC1CCCN(CCOCCOc2ccc(Br)cc2Cl)C1 (stereo not drawn)	-7.45	n	n	n	n	n
CCCCOc1ccc(N(CC(=O)NC2CCCCC2)C(=O)c2snc(C(N)=O)c2N)cc1	n	n	n	n	n	n
Cc1ccc(C2=NN=C(NC(=O)C(F)(F)F)SC2)cc1	x	n	x	x	x	x
CC(C)CCNC(=O)CCSCCC(=O)NCCC(C)C	n	n	n	n	n	n
CCN(CC)S(=O)(=O)c1ccc(O)c(NC(=O)c2cc(-c3cc(OC)c(OC)c(OC)c3)nc3ccccc23)c1	n	n	n	n	n	n
CCc1ccc2c(CN3CCc4ccccc43)cc(=O)oc2c1	n	n	n	n	n	38
N#Cc1cn(N2CCCCC2)c(=O)[nH]c1=O	n	n	n	n	n	n
Cc1ccc(S(=O)(=O)Nc2ccc(S(=O)(=O)N3CCOCC3)cc2)cc1[N+](=O)[O-]	n	n	n	n	n	n
O=C(c1cccnc1)N1CCN(Cc2ccc3ccccc3c2)CC1	n	n	n	n	n	n
NC1=NC(c2ccc(Cl)cc2)C(C(=O)c2ccccc2)N1 (stereo not drawn)	n	n	n	n	n	n
CCOC(=O)Cn1cc(C(=O)c2ccco2)c2ccccc21	n	n	n	n	n	n
Cc1nc2nc(SCC(=O)NCCCN3CCCCCC3)nn2c(C)c1Cc1ccccc1	-7.5	n	n	n	n	n
CCOC(=O)C1=C(C)N=c2s/c(=C\c3ccc(O)c([N+](=O)[O-])c3)c(=O)n2C1c1ccccc1OC (stereo not drawn)	n	x	n	-4.59	n	n
Cn1c(SCC(=O)Nc2ccc3[nH]c(=O)[nH]c3c2)nnc1-c1ccccc1	n	n	n	n	n	n
O=C(NC(Nc1nc2ccc([N+](=O)[O-])cc2s1)(C(F)(F)F)C(F)(F)F)c1ccccc1Cl	n	n	n	-5.5	n	n
O=C(CCCCn1c(=O)[nH]c2ccccc2c1=O)NC1CCN(Cc2ccccc2)CC1	n	63	n	n	n	n
CCOc1cc(/C=C2/C(=N)N3N=C(CC)SC3=NC2=O)ccc1OC(=O)c1ccco1	n	n	n	n	n	34
Cc1ccc(NS(=O)(=O)c2c(C)nc3sccn3c2=O)c(C)c1	n	n	n	n	n	n
Cc1ccc(C(=O)Cn2c(-c3ccccc3)noc2=O)cc1	n	61.5	n	n	n	n
COc1ccc(O[C@H]2C=C[C@@H](c3ccccc3)O[C@@H]2CO/N=C(\C)CCC(=O)OC[C@H]2O[C@H](c3ccccc3)C=C[C@@H]2Oc2ccc(OC)cc2)cc1	n	n	n	-7.15	n	n
O=C(NC1CCCCC1)c1sc(=S)n2c1[nH]c(=O)c1ccccc12	n	75.6	n	n	n	47.3
CSc1ccccc1NC(=O)CN(C)C(=O)C1CCN(C(=O)Nc2ccccc2)CC1	n	x	n	n	n	n
NC(=O)CSc1nnc(-c2ccc([N+](=O)[O-])cc2)o1	n	n	n	n	n	n
COc1ccc(Cl)cc1-n1c(N)c(C(N)=O)sc1=S	n	100	n	n	n	n
O=C(NCc1ccco1)C1CCCN1C(=O)Nc1ccc(Br)cc1 (stereo not drawn)	n	n	x	x	n	x
SMILES	RGS4 pot	PHOSPHO1 block	MrgX1 allo act	MrgX1 antag	RGS4 block	MrgX1 ag
Cc1cc(C)c(C)c(C(=O)CSc2nnc(-c3ccc4[nH]c(C)c(C)c4c3)o2)c1C	n	61.1	n	n	n	n
CN(C(=S)Nc1ccc(SC(F)F)cc1)C(c1ccccc1)c1ccccc1	-7.37	n	n	n	n	n
O=[N+]([O-])c1ccc2nc(NS(=O)(=O)c3ccc(Cl)cc3)sc2c1	n	n	11	n	n	n
O=C(c1ccc(Cl)cc1)n1c(NCc2ccccc2)n[nH]c1=S	n	n	n	n	n	n
Cc1cc(/C=C2\C(=N)N3N=C(C(C)C)SC3=NC2=O)c(C)n1Cc1ccccc1	n	n	16	n	n	n
CC1=N/C(=C\c2ccc([N+](=O)[O-])cc2)C(=O)N1c1ccc(F)cc1F	n	n	17	n	n	n
CC(C)(C)c1cc(C2=CSC3=NCCN23)cc(C(C)(C)C)c1O	-8.1	n	n	n	n	n
Nc1ncnc2c1ncn2[C@@H]1O[C@H](CO)[C@@H](O)[C@H]1O	n	n	n	n	n	26
O=C(OCc1nnc(-c2ccccc2)o1)C1CC(=O)N(c2ccccc2)C1 (stereo not drawn)	n	n	n	n	n	n
NC(=O)COC(=O)CN1C(=O)C2CCCCC2C1=O (stereo not drawn)	n	n	n	n	n	n
COC(=O)Cc1ccc(OC(=O)c2cccc(S(=O)(=O)N3CCN(C)CC3)c2)cc1	n	x	n	n	n	n
CCOC(=O)C1=C(C)N=c2s/c(=C/c3ccc(OCC(=O)O)cc3)c(=O)n2C1c1ccc(SC)cc1 (stereo not drawn)	n	n	n	n	n	n
C#CCOCCOCCOCCNc1nc(N2CCN(C(=O)CCCCCCCCCCNC(=O)[C@H](CCCCN)n3cc(CCCC(=O)O)nn3)CC2)nc(N2CCN(C(=O)CCCCCCCCCCNC(=O)[C@H](CCCN=C(N)N)n3cc(C[C@@H](C)CC)nn3)CC2)n1	x	x	n	n	x	40
COc1ccccc1OCCCOc1cccc(/C=C2\SC(=O)NC2=O)c1	n	n	n	n	n	n
Cc1ccc2c(c1)N(C(=O)CCC(=O)NCc1cccc(F)c1)CCO2	n	n	n	n	n	n
CC(=O)C(Cc1ccccc1)NC(=O)COC(=O)CCN1C(=O)C2CC=CCC2C1=O (stereo not drawn)	n	x	n	n	n	n
CCCC(=O)Nc1nc(C)c(-c2csc(Nc3ccccc3OC)n2)s1	n	86	n	n	n	n
COc1ccc(CNC(=O)C2CC(=O)N(C3CCCC3)C2)cc1 (stereo not drawn)	n	n	n	n	n	n
COCCN(C(=O)c1snc(C(N)=O)c1N)C(C(=O)NC1CCCCC1)c1ccc(F)cc1 (stereo not drawn)	n	n	n	n	n	n
CCOC(=O)c1cnc2ccc(OCC)cc2c1N(C)Cc1ccccc1	n	n	n	n	n	n
O=C(N/N=C/c1cc2cc3c(cc2nc1Cl)OCCO3)c1ccccc1O	n	n	n	n	n	n
COc1cccc(OCc2nnc(SCC(=O)NCc3ccco3)n2CCc2ccccc2)c1	n	61.8	n	n	n	n
O=C(NC1=NCCS1)c1ccc(Cl)c(S(=O)(=O)N2CCc3ccccc32)c1	n	n	n	n	n	n
C#CCOCCOCCOCCNc1nc(N2CCN(C(=O)CCCCCCCCCCNC(=O)[C@H](CCCCN)n3cc(C)nn3)CC2)nc(N2CCN(C(=O)CCCCCCCCCCNC(=O)[C@@H]([C@H](C)CC)n3cc(CCCCCN)nn3)CC2)n1	x	x	n	n	x	120
COc1cccc(Nc2nc(-c3sc(NC(=O)c4ccccc4)nc3C)cs2)c1	n	n	n	n	n	n
Cc1cc(NS(=O)(=O)c2ccc(NC(=O)Cc3ccccc3)cc2)nc(C)n1	n	n	n	n	n	n

From PubChem
